Assay results: ChEMBL document CHEMBL4373678, “Development of hydroxamate-based histone deacetylase inhibitors of bis-substituted aromatic amides with antitumor activities” (Medchemcomm, 2019)
Calls of active or inactive are those of the source. No cut-off for these calls is given here.

Experiments:
[1] = species on record: Homo sapiens; conditions: at 0.5 µM;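 note: HDAC activity measured in a nuclear extract, with percent inhibition expressed against control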
[2] = target: T1, Histone deacetylase 1 (Homo sapiens, UniProt Q13547); assay: Inhibition of recombinant HDAC1 (unknown origin) expressed in baculovirus expression system using Ac-peptide-AMC as substrate preincubated for 15 mins followed by substrate addition by fluorescence based protease coupled assay
[3] = target: T1, Histone deacetylase 1; assay: Potency index, ratio of SAHA IC50 to compound IC50 for inhibition of recombinant HDAC1 (unknown origin) expressed in baculovirus expression system
[4] = system: MDA-MB-231; assay: Antiproliferative activity against human MDA-MB-231 cells assessed as reduction in cell viability after 48 hrs by SRB assay; type: functional, cell-based; conditions: MDA-MB-231, 48 h
[5] = system: MCF7; assay: Antiproliferative activity against human MCF7 cells assessed as reduction in cell viability after 48 hrs by SRB assay; type: functional, cell-based; conditions: MCF7, 48 h
[6] = system: A549; assay: Antiproliferative activity against human A549 cells assessed as reduction in cell viability after 48 hrs by SRB assay; type: functional, cell-based; conditions: A549, 48 h
Procedure, shortened: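 A549 cells in RPMI 1640 with 10% FBS at 37 °C, 5% CO₂, seeded 24 h before treatment at various concentrations. Cells were fixed with 10% TCA for 1 h at 4 °C and stained with 0.4% SRB for 5 min at room temperature. After 1% acetic acid washes, dye was dissolved in 10 mM Tris and A540 read. IC50 from three independent experiments in triplicate, mean ± SD.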

[7] = system: MCF-10A; assay: Cytotoxicity against human MCF10A cells assessed as reduction in cell viability after 48 hrs by SRB assay; type: ADME, cell-based
[8] = Cytotoxicity against human MCF10F cells assessed as reduction in cell viability after 48 hrs by SRB assay; type: ADME, cell-based; conditions: MCF-10F
[9] = system: BEAS-2B; assay: Cytotoxicity against human BEAS2B cells assessed as reduction in cell viability after 48 hrs by SRB assay; type: ADME, cell-based
[10] = system: A549; assay: Inhibition of colony formation in human A549 cells at 1 to 2.5 uM after 7 days by crystal violet staining based assay; type: functional, cell-based
Procedure, shortened: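 A549 cells plated at 800 per 35 mm dish and treated for one week, with medium replenished every 24 h. Cells were washed with PBS, fixed in methanol and stained with 1% crystal violet for 15 min. Colonies were counted. Triplicate, repeated three times.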

[11] = system: A549; assay: Antimetastatic activity in human A549 cells reduction in cell migration after 24 hrs by wound healing assay; type: functional, cell-based
Procedure, shortened: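 A549 cells (1.5x10⁵) plated in 6-well dishes and grown overnight to confluent monolayers. Monolayers were wounded with a pipette tip, then treated at various concentrations for 24 h. Wounds were photographed at 0, 12 and 24 h and migration distance measured. Result is % wound closure relative to 0 h. Triplicate, repeated three times.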

[12] = target: T1, Histone deacetylase 1; assay: Inhibition of HDAC1 in human A549 cells assessed as increase in H3 acetylation after 24 hrs by immunoblot analysis; type: cell-based
Procedure, shortened: (§1)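 A549 cells exposed to 1.0, 2.5 and 5.0 µM for 24 h, then immunoblotted for acetylated histone H3 and H4. RIPA lysates (35 µg) run on 15% SDS-PAGE and transferred to PVDF. Primary antibody 1:1000 overnight at 4 °C, HRP secondary 1:20000, ECL. Densitometry relative to β-actin; three independent experiments.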

[13] = target: T1, Histone deacetylase 1; assay: Inhibition of HDAC1 in human A549 cells assessed as increase in H4 acetylation after 24 hrs by immunoblot analysis; type: cell-based
Procedure, shortened: as §1

[14] = system: A549; assay: Induction of cell cycle arrest in human A549 cells assessed as accumulation at G2/M phase at 5 uM after 24 hrs by PI/RNaseA staining based flow cytometry analysis relative to control; type: functional
Procedure, shortened: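 A549 cells treated for 24 h, with vehicle as control. Cells were fixed in 70% ice-cold ethanol overnight at −20 °C, then stained with PI containing RNase A for 30 min at 37 °C. DNA content was read by flow cytometry. Mean ± SD of phase percentages from three independent experiments.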

[15] = system: A549; assay: Induction of G2/M cell cycle arrest in human A549 cells assessed as decrease in CDK1 expression at 1 to 2.5 uM by Western blot analysis; type: functional, cell-based
Procedure, shortened: (§2)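 Cell-cycle arm: A549 whole-cell lysates probed for CDK1 and cyclin B. Lysis in RIPA buffer; 35 µg protein run on 15% SDS-PAGE and blotted to PVDF. Blocked in 5% milk/PBST; primary antibody 1:1000 at 4 °C overnight, HRP secondary 1:20000 for 1 h at room temperature, ECL detection. Densitometry relative to β-actin; three separate experiments.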

[16] = system: A549; assay: Induction of G2/M cell cycle arrest in human A549 cells assessed as decrease in CyclinB1 expression at 1 to 2.5 uM by Western blot analysis; type: functional, cell-based
Procedure, shortened: as §2

[17] = system: A549; assay: Induction of apoptosis in human A549 cells assessed as viable cells at 5 uM after 72 hrs by Annexin V-phycoerythrin/7-AAD staining based flow cytometric analysis (reference value: 96.57%); type: functional
[18] = system: A549; assay: Induction of apoptosis in human A549 cells assessed as early apoptotic cells at 5 uM after 72 hrs by Annexin V-phycoerythrin/7-AAD staining based flow cytometric analysis (reference value: 1.13%); type: functional
[19] = system: A549; assay: Induction of apoptosis in human A549 cells assessed as late apoptotic cells at 5 uM after 72 hrs by Annexin V-phycoerythrin/7-AAD staining based flow cytometric analysis (reference value: 1.84%); type: functional
[20] = system: A549; assay: Induction of apoptosis in human A549 cells assessed as necrotic cells at 5 uM after 72 hrs by Annexin V-phycoerythrin/7-AAD staining based flow cytometric analysis (reference value: 0.45%); type: functional
[21] = system: A549; assay: Induction of apoptosis in human A549 cells assessed as viable cells at 1 uM after 72 hrs by Annexin V-phycoerythrin/7-AAD staining based flow cytometric analysis (reference value: 96.57%); type: functional; conditions: A549, 72 h, read-out: Activity
[22] = system: A549; assay: Induction of apoptosis in human A549 cells assessed as early apoptotic cells at 1 uM after 72 hrs by Annexin V-phycoerythrin/7-AAD staining based flow cytometric analysis (reference value: 1.13%); type: functional
[23] = system: A549; assay: Induction of apoptosis in human A549 cells assessed as late apoptotic cells at 1 uM after 72 hrs by Annexin V-phycoerythrin/7-AAD staining based flow cytometric analysis (reference value: 1.84%); type: functional
[24] = system: A549; assay: Induction of apoptosis in human A549 cells assessed as necrotic cells at 1 uM after 72 hrs by Annexin V-phycoerythrin/7-AAD staining based flow cytometric analysis (reference value: 0.45%); type: functional
[25] = system: A549; assay: Induction of apoptosis in human A549 cells assessed as viable cells at 2.5 uM after 72 hrs by Annexin V-phycoerythrin/7-AAD staining based flow cytometric analysis (reference value: 96.57%); type: functional; conditions: A549, 72 h, read-out: Activity
[26] = system: A549; assay: Induction of apoptosis in human A549 cells assessed as early apoptotic cells at 2.5 uM after 72 hrs by Annexin V-phycoerythrin/7-AAD staining based flow cytometric analysis (reference value: 1.13%); type: functional
[27] = system: A549; assay: Induction of apoptosis in human A549 cells assessed as late apoptotic cells at 2.5 uM after 72 hrs by Annexin V-phycoerythrin/7-AAD staining based flow cytometric analysis (reference value: 1.84%); type: functional
[28] = system: A549; assay: Induction of apoptosis in human A549 cells assessed as necrotic cells at 2.5 uM after 72 hrs by Annexin V-phycoerythrin/7-AAD staining based flow cytometric analysis (reference value: 0.45%); type: functional
[29] = system: A549; assay: Induction of apoptosis in human A549 cells assessed as increase in PARP cleavage at 1 to 5 uM after 48 hrs by Western blot analysis; type: functional, cell-based
Procedure, shortened: (§3)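 A549 cells treated at the indicated concentrations for 48 h, then blotted for cleaved caspase-3 and cleaved PARP. RIPA lysis; 35 µg protein on 15% SDS-PAGE, transferred to PVDF. Blocked in 5% milk/PBST; primary antibody 1:1000 overnight at 4 °C, HRP secondary 1:20000 for 1 h, ECL. Bands quantified by densitometry versus β-actin; three separate experiments.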

[30] = system: A549; assay: Induction of apoptosis in human A549 cells assessed as increase in caspase-3 cleavage at 1 to 5 uM after 48 hrs by Western blot analysis; type: functional, cell-based
Procedure, shortened: as §3

[31] = system: A549; assay: Induction of apoptosis in human A549 cells after 72 hrs by Annexin V-phycoerythrin/7-AAD staining based flow cytometric analysis; type: functional, cell-based

T1 sequence (Q13547 whole entry): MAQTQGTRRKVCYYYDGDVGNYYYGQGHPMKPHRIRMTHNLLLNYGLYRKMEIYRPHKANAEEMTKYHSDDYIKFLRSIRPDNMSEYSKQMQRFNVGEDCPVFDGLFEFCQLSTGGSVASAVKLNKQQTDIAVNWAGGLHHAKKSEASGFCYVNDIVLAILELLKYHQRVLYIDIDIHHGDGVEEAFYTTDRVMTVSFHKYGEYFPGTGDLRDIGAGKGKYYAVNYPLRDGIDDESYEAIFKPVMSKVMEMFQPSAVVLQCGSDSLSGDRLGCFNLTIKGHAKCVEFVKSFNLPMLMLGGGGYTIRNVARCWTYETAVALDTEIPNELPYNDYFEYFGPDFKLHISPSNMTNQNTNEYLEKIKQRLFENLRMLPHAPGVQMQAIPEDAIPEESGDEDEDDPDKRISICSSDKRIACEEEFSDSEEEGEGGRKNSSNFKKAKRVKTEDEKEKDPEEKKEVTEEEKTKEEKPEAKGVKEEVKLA

Compound `CCC(=O)Nc1cccc(CN(C(=O)CCCCCC(=O)NO)c2ccccc2OC)c1` has an inhibition [1] of 22%.
Compound `COc1ccccc1N(Cc1cccc(C(=O)NCc2ccccc2)c1)C(=O)CCCCCC(=O)NO` has an inhibition [1] of 38%.
`COc1ccccc1N(Cc1cccc(Br)c1)C(=O)CCCCCC(=O)NO` showed an inhibition [1] of 21%.
In the case of `COc1ccc(N(Cc2cccc(NC(=O)CCc3ccc(F)cc3)c2)C(=O)CCCCCC(=O)NO)cc1`, the inhibition [1] is reported as 49%.
Compound `COc1ccccc1N(Cc1cccc(C(=O)NCCCCCCc2ccccc2)c1)C(=O)CCCCCC(=O)NO` has an inhibition [1] of 4%.
Work on `CCNC(=O)c1cccc(CN(C(=O)CCCCCC(=O)NO)c2ccc(OC)cc2)c1` yielded an IC50 [2] of 0.0022 µM, a Ratio IC50 [3] of 11.4 and an IC50 [4] of 6.87 µM. The IC50 [5] was 6.96 µM, the IC50 [6] was 2.13 µM and the IC50 [7] was > 100 µM. For the same compound, the IC50 [8] was > 100 µM, the IC50 [9] was > 100 µM and the inhibition [10] was “Active”. The Activity [11] was “Dose-dependent effect”, the inhibition [12] was “Dose-dependent effect” and the inhibition [13] was “Dose-dependent effect”. The Activity [14] was 40.3%, the Activity [15] was “Active” and the Activity [16] was “Active”. For the same compound, the viability at 5 µM ([17]; Homo sapiens, A549, 72 h, read-out: Activity) was 17.7%, the Activity [18] was 23.85% and the Activity [19] was 57.6%. It also gave an Activity [20] of 0.89%, a viability at 1 µM [21] of 69.1% and an Activity [22] of 21.86%. It also gave an Activity [23] of 8.17%, an Activity [24] of 0.86% and a viability at 2.5 µM [25] of 42%. The Activity [26] was 29.35%, the Activity [27] was 27.09% and the Activity [28] was 1.54%. The Activity [29] was “Active”, the Activity [30] was “Active” and the Activity [31] was “Dose-dependent effect”. For the same compound, the inhibition [1] was 51%.
Compound `O=C(CCCCCCC(=O)Nc1ccccc1)NO` [VORINOSTAT] has an Activity [14] of 24.97%, an Activity [17] of 23.22% and an Activity [18] of 16.78%. The Activity [19] was 58.86% and the Activity [20] was 1.15%.
In the case of `COc1ccccc1N(Cc1cccc(C(=O)NCCCCc2ccccc2)c1)C(=O)CCCCCC(=O)NO`, the inhibition [1] is reported as 15%.
In the case of `COc1ccccc1N(Cc1cccc(C(=O)NCCCCc2ccc(F)cc2)c1)C(=O)CCCCCC(=O)NO`, the inhibition [1] is reported as 34%.
Compound `COc1ccc(N(Cc2cccc(C(=O)NCCc3ccc(F)cc3)c2)C(=O)CCCCCC(=O)NO)cc1` has an IC50 [2] of 0.0023 µM, a Ratio IC50 [3] of 10.9 and an IC50 [4] of 7.24 µM. The IC50 [5] was 7.17 µM, the IC50 [6] was 4.05 µM and the IC50 [7] was > 50 µM. For the same compound, the IC50 [8] was > 50 µM, the IC50 [9] was > 20 µM and the inhibition [1] was 53%.
`CCNC(=O)c1cccc(CN(C(=O)CCCCCC(=O)NO)c2ccccc2OC)c1` showed an inhibition [1] of 20%.
Compound `COc1ccc(CCNC(=O)c2cccc(CN(C(=O)CCCCCC(=O)NO)c3ccccc3OC)c2)cc1` has an inhibition [1] of 27%.
`CCNC(=O)c1cccc(CN(C(=O)CCCCCC(=O)NO)c2ccc(O)cc2)c1` showed an inhibition [1] of 21%.
For `COc1ccccc1N(Cc1cccc(C(=O)NCCc2ccccc2)c1)C(=O)CCCCCC(=O)NO`, the inhibition [1] was 38%.
Compound `CCN(CC)C(=O)c1cccc(CN(C(=O)CCCCCC(=O)NO)c2ccccc2OC)c1` has an inhibition [1] of 20%.
`COc1ccccc1N(Cc1cccc(C(=O)NCCCCCc2ccccc2)c1)C(=O)CCCCCC(=O)NO` showed an inhibition [1] of 16%.
For `COc1ccccc1N(Cc1cccc(NC(=O)Cc2ccccc2)c1)C(=O)CCCCCC(=O)NO`, the inhibition [1] was 37%.
Compound `COc1ccccc1N(Cc1cccc(C(=O)NCCc2ccc(F)cc2)c1)C(=O)CCCCCC(=O)NO` has an inhibition [1] of 39%.
In the case of `COc1ccccc1N(Cc1cccc(C(=O)NCCc2ccc(Cl)cc2)c1)C(=O)CCCCCC(=O)NO`, the inhibition [1] is reported as 36%.
